Measured values of several laboratories.
Compare with care: the assays were run in different laboratories.
Target: Adenosine receptor A2a (ADORA2A, Homo sapiens, UniProt P29274)

Compound	effect on	method	setting	Ki [nM]
CCNC(=O)[C@H]1O[C@@H](n2cnc3c(N)nc(NN=C[C@H]4CCC=CO4)nc32)[C@H](O)[C@@H]1O	ligand displacement	radioligand	–	3.76
Oc1cccc(Nc2nc(-c3ccc(F)cc3F)cs2)c1	cell-free assay	–	–	5100
c1coc(-c2nc3cc(CCN4CCOCC4)ccc3o2)c1	ligand displacement	radioligand	cell membranes	11000
CNC(=O)[C@@]12C[C@@H]1[C@@H](n1cnc3c(NCc4cccc(C#CCCCc5cn(-c6ccc(F)c(N)c6)nn5)c4)nc(Cl)nc31)[C@H](O)[C@@H]2O	ligand displacement	radioligand	cell membranes	2730
CSC[C@@]12C[C@@H]1[C@@H](n1cnc3c(N)nc(I)nc31)[C@H](O)[C@@H]2O	ligand displacement	radioligand	–	3120
CNC(=O)[C@@]12C[C@@H]1[C@@H](n1cnc3c(NCc4cn(-c5ccc(C(=O)NCCCF)cc5)nn4)nc(Cl)nc31)[C@H](O)[C@@H]2O	ligand displacement	radioligand	cell membranes	1840
CC(C)CN1CCCn2c1nc1c2c(=O)n(C)c(=O)n1C	ligand displacement	radioligand	cell membranes	930
c1coc(-c2nc3cc(NCCN4CCCCC4)ccc3o2)c1	ligand displacement	radioligand	cell membranes	11000
CNC(=O)c1csc(Nc2cccc(C)n2)n1	ligand displacement	radioligand	cell membranes	7100
CCCCCCN1CCCn2c1nc1c2c(=O)n(C)c(=O)n1C	ligand displacement	radioligand	cell membranes	2070
OC[C@@]12C[C@@H]1[C@@H](n1cnc3c(N[C@@H](C4CCC4)C4CC4)nc(I)nc31)[C@H](O)[C@@H]2O	ligand displacement	radioligand	–	3080
Nc1nc(-c2ccccc2Cl)nn1C(=O)CCc1ccccc1	ligand displacement	radioligand	cell membranes	630
